Data: ChEMBL document CHEMBL4732243, “Design, synthesis, and structure activity relationship analysis of new betulinic acid derivatives as potent HIV inhibitors” (Eur J Med Chem, 2021)

Experiments:
MT4 = test: Cytotoxicity against human MT4 cells assessed as reduction in cell viability incubated for 2 days by CytoTox-Glo cytotoxicity assay; assay type: cell-based; details: mt4, 48 h, time 2 day
Method in brief: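 Mock-infected MT-4 cells cultured 2 days with a range of compound concentrations. Viability measured by CytoTox-Glo, following the kit protocol, as percent viable cells. CC50 is the concentration giving a 50% reduction in cell viability.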

[1] = system: Human immunodeficiency virus 1; test: Potency index, ratio of IC50 for bevirimat to IC50 for test compound for antiviral activity against HIV-1 NL4-3 infected in human MT4 cells assessed as reduction in p24 gag protein incubated for 4 days by ELISA; assay type: functional; details: time 4 day
Method in brief: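 MT-4 cells infected with HIV-1 NL4-3 at MOI 0.01 and cultured with the test compounds. Bevirimat was run in parallel as the reference control. Supernatant p24 was measured on day 4 post-infection by antigen-capture ELISA. IC50 is the concentration that inhibits NL4-3 replication by 50%. The index is the bevirimat IC50 divided by the test-compound IC50.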

[2] = system: Human immunodeficiency virus 1; test: Antiviral activity against HIV-1 NL4-3 infected in human MT4 cells assessed as reduction in p24 gag protein incubated for 4 days by ELISA; assay type: functional, organism-based; details: Human immunodeficiency virus 1, NL4-3, MT4, 96 h
Method in brief: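 MT-4 cells infected with HIV-1 NL4-3 at MOI 0.01, serial compound concentrations, in 96-well format. Supernatant p24 antigen measured by capture ELISA on day 4 post-infection. IC50 is the concentration that inhibits NL4-3 replication by 50%. Bevirimat run in parallel as the reference.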

Row | SMILES | CC50 (MT4) | Ratio IC50 [1] | IC50 ([2]; read-out: IC50) | IC50 ([2]; read-out: pIC50 (converted))
1 | C=C(C)[C@@H]1CC[C@]2(C(=O)N3CCN(C(=O)/C=C/c4ccc(O)c(O)c4)CC3)CC[C@]3(C)[C@H](CC[C@@H]4[C@@]5(C)CC[C@H](OC(=O)CC(C)(C)C(=O)O)C(C)(C)[C@@H]5CC[C@]43C)[C@@H]12 | > 2000 nM | 2 |  | 
2 | C=C(C)[C@@H]1CC[C@]2(C(=O)N3CCN(C(=O)/C=C/c4ccc5c(c4)OCO5)CC3)CC[C@]3(C)[C@H](CC[C@@H]4[C@@]5(C)CC[C@H](OC(=O)CC(C)(C)C(=O)O)C(C)(C)[C@@H]5CC[C@]43C)[C@@H]12 | > 2000 nM | 2 |  | 
3 | C=C(C)[C@@H]1CC[C@]2(C(=O)N3CCN(C(=O)/C=C/c4ccc(O)c(OCc5cccc(Cl)c5)c4)CC3)CC[C@]3(C)[C@H](CC[C@@H]4[C@@]5(C)CC[C@H](OC(=O)CC(C)(C)C(=O)O)C(C)(C)[C@@H]5CC[C@]43C)[C@@H]12 | > 2000 nM |  | 190 nM | 
4 | C=C(C)[C@@H]1CC[C@]2(C(=O)N3CCNCC3)CC[C@]3(C)[C@H](CC[C@@H]4[C@@]5(C)CC[C@H](Oc6ccc(O)c(O)c6)C(C)(C)[C@@H]5CC[C@]43C)[C@@H]12 | > 2000 nM |  | 490 nM | 490 nM
5 | C=C(C)[C@@H]1CC[C@]2(C(=O)N3CCN(C(=O)/C=C/c4ccc(OCOC)c(OCc5cccc(Cl)c5)c4)CC3)CC[C@]3(C)[C@H](CC[C@@H]4[C@@]5(C)CC[C@H](OC(=O)CC(C)(C)C(=O)O)C(C)(C)[C@@H]5CC[C@]43C)[C@@H]12 | > 2000 nM |  | 460 nM | 
6 | C=C(C)[C@@H]1CC[C@]2(C(=O)N3CCN(C(=O)/C=C/c4cccs4)CC3)CC[C@]3(C)[C@H](CC[C@@H]4[C@@]5(C)CC[C@H](OC(=O)CC(C)(C)C(=O)O)C(C)(C)[C@@H]5CC[C@]43C)[C@@H]12 | > 2000 nM |  | 32 nM | 32.4 nM
7 | C=C(C)[C@@H]1CC[C@]2(C(=O)N3CCN(C(=O)/C=C/c4ccc(OC)cc4)CC3)CC[C@]3(C)[C@H](CC[C@@H]4[C@@]5(C)CC[C@H](OC(=O)CC(C)(C)C(=O)O)C(C)(C)[C@@H]5CC[C@]43C)[C@@H]12 | > 2000 nM |  | 76 nM | 75.9 nM
8 | C=C(C)[C@@H]1CC[C@]2(C(=O)N3CCN(C(=O)/C=C/c4ccc(N(C)C)cc4)CC3)CC[C@]3(C)[C@H](CC[C@@H]4[C@@]5(C)CC[C@H](OC(=O)CC(C)(C)C(=O)O)C(C)(C)[C@@H]5CC[C@]43C)[C@@H]12 | > 2000 nM |  | 27 nM | 26.9 nM
9 | C=C(C)[C@@H]1CC[C@]2(C(=O)OCCCN3CCN(c4cc(NCc5ccccc5)ncn4)CC3)CC[C@]3(C)[C@H](CC[C@@H]4[C@@]5(C)CC[C@H](OC(=O)CC(C)(C)C(=O)O)C(C)(C)[C@@H]5CC[C@]43C)[C@@H]12 | > 2000 nM |  | 430 nM | 
10 | C=C(C)[C@@H]1CC[C@]2(C(=O)N3CCN(C(=O)/C=C/c4ccccc4OC)CC3)CC[C@]3(C)[C@H](CC[C@@H]4[C@@]5(C)CC[C@H](OC(=O)CC(C)(C)C(=O)O)C(C)(C)[C@@H]5CC[C@]43C)[C@@H]12 | > 2000 nM |  | 170 nM | 170 nM
11 | C=C(C)[C@@H]1CC[C@]2(C(=O)N3CCN(C(=O)CCC(=O)Nc4nccs4)CC3)CC[C@]3(C)[C@H](CC[C@@H]4[C@@]5(C)CC[C@H](OC(=O)CC(C)(C)C(=O)O)C(C)(C)[C@@H]5CC[C@]43C)[C@@H]12 | > 2000 nM |  | 40 nM | 39.8 nM
12 | C=C(C)[C@@H]1CC[C@]2(C(=O)N3CCN(C(=O)/C=C/c4ccc5c(c4)OC(F)(F)O5)CC3)CC[C@]3(C)[C@H](CC[C@@H]4[C@@]5(C)CC[C@H](OC(=O)CC(C)(C)C(=O)O)C(C)(C)[C@@H]5CC[C@]43C)[C@@H]12 | > 2000 nM |  | 590 nM | 589 nM
13 | C=C(C)[C@@H]1CC[C@]2(C(=O)N3CCN(C(=O)/C=C/c4cccc(OCOC)c4)CC3)CC[C@]3(C)[C@H](CC[C@@H]4[C@@]5(C)CC[C@H](OC(=O)CC(C)(C)C(=O)O)C(C)(C)[C@@H]5CC[C@]43C)[C@@H]12 | > 2000 nM |  | 90 nM | 89.1 nM
14 | C=C(C)[C@@H]1CC[C@]2(C(=O)N3CCN(c4cc(NCc5ccccc5)ncn4)CC3)CC[C@]3(C)[C@H](CC[C@@H]4[C@@]5(C)CC[C@H](OC(=O)CC(C)(C)C(=O)O)C(C)(C)[C@@H]5CC[C@]43C)[C@@H]12 | > 2000 nM |  | 37 nM | 
